Results: ChEMBL document CHEMBL4138150, “Quinoline derivatives bearing pyrazole moiety: Synthesis and biological evaluation as possible antibacterial and antifungal agents” (2018)
≈ marks a conversion by molar mass, not a printed value.

Legend:
Type in all cases: functional
Aspergillus clavatus [1] = test: Antimicrobial activity against Aspergillus clavatus RCMB 02593 assessed as diameter of zone inhibition at 5 mg/ml after 72 hrs by agar well diffusion assay; settings: RCMB 02593, 72 h, read-out: DIZ
Method in brief: (§1)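 Fungi (1 x10^6 CFU/mL, 100 µL) were spread on Sabouraud dextrose agar. 10 mm wells were loaded with 100 µL of test solution at 5 mg/mL in DMSO, or amphotericin B standard at 1 mg/mL. A DMSO negative control was included. Plates were incubated 72 h at 28 °C. Inhibition zone diameter (mm) was recorded as the average of triplicate runs.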

Staphylococcus aureus [2] = test: Antimicrobial activity against Staphylococcus aureus RCMB 010027 after overnight incubation by macro-tube dilution technique
Method in brief: (§2)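 Macro-tube twofold dilution following NCCLS guidance, run in nutrient broth. The first tube held 10 mg compound in 2.0 mL DMSO and was serially halved 1:1 into 1.0 mL broth through tube 14; tube 15 was the control. The inoculum was suspended to turbidity in 5.0 mL broth, 0.2 mL was diluted into 40 mL, and 1.0 mL was added per tube. Tubes were incubated overnight at 37 °C. MIC was the lowest concentration with no growth.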

Bacillus subtilis [3] = test: Antimicrobial activity against Bacillus subtilis RCMB 010063 after overnight incubation by macro-tube dilution technique; method in brief: as §2
Shigella flexneri [4] = test: Antimicrobial activity against Shigella flexneri RCMB 0100542 assessed as diameter of zone inhibition at 5 mg/ml after 24 hrs by agar well diffusion assay; settings: RCMB 0100542, 24 h, read-out: DIZ
Method in brief: (§3)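 Agar well diffusion: 100 µL of 1 x10^8 CFU/mL bacteria was spread on nutrient agar. 10 mm wells received 100 µL of compound at 5 mg/mL in DMSO, or ampicillin or gentamycin standards at 1 mg/mL. DMSO served as negative control. Plates were incubated 24 h at 37 °C. Inhibition zone diameter (mm) was measured as the mean of triplicates.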

Proteus vulgaris [5] = test: Antimicrobial activity against Proteus vulgaris RCMB 010085 assessed as diameter of zone inhibition at 5 mg/ml after 24 hrs by agar well diffusion assay; settings: RCMB 010085, 24 h, read-out: DIZ; method in brief: as §3
Aspergillus clavatus [6] = test: Antimicrobial activity against Aspergillus clavatus RCMB 02593 after 72 hrs by macro-tube dilution technique; settings: RCMB 02593, 72 h
Method in brief: (§4)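 Twofold macro-tube dilution following NCCLS guidance, run in malt extract broth. 10 mg compound in 2.0 mL DMSO in tube 1 was serially diluted 1:1 through tube 14 into 1.0 mL broth; tube 15 was the control. Culture was suspended to turbidity in 5.0 mL broth, 0.2 mL was diluted into 40 mL, and 1.0 mL was added per tube. Incubation was 72 h at 30 °C. MIC was the lowest concentration with no growth.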

[7] = system: Staphylococcus epidermidis; test: Antimicrobial activity against Staphylococcus epidermidis RCMB 010024 after overnight incubation by macro-tube dilution technique; method in brief: as §2
Klebsiella pneumoniae [8] = test: Antimicrobial activity against Klebsiella pneumoniae RCMB 010093 after overnight incubation by macro-tube dilution technique; method in brief: as §2
Bacillus subtilis [9] = test: Antimicrobial activity against Bacillus subtilis RCMB 010063 assessed as diameter of zone inhibition at 5 mg/ml after 24 hrs by agar well diffusion assay; settings: RCMB 010063, 24 h, read-out: DIZ; method in brief: as §3
Aspergillus fumigatus [10] = test: Antimicrobial activity against Aspergillus fumigatus RCMB 02564 after 72 hrs by macro-tube dilution technique; settings: RCMB 02564, 72 h; method in brief: as §4
Staphylococcus aureus [11] = test: Antimicrobial activity against Staphylococcus aureus RCMB 010027 assessed as diameter of zone inhibition at 5 mg/ml after 24 hrs by agar well diffusion assay; settings: RCMB 010027, 24 h, read-out: DIZ; method in brief: as §3
[12] = system: Staphylococcus epidermidis; test: Antimicrobial activity against Staphylococcus epidermidis RCMB 010024 assessed as diameter of zone inhibition at 5 mg/ml after 24 hrs by agar well diffusion assay; settings: RCMB 010024, 24 h, read-out: DIZ; method in brief: as §3
Shigella flexneri [13] = test: Antimicrobial activity against Shigella flexneri RCMB 0100542 after overnight incubation by macro-tube dilution technique; method in brief: as §2
Candida albicans [14] = test: Antimicrobial activity against Candida albicans RCMB 05035 assessed as diameter of zone inhibition at 5 mg/ml after 72 hrs by agar well diffusion assay; settings: RCMB 05035, 72 h, read-out: DIZ; method in brief: as §1
Aspergillus fumigatus [15] = test: Antimicrobial activity against Aspergillus fumigatus RCMB 02564 assessed as diameter of zone inhibition at 5 mg/ml after 72 hrs by agar well diffusion assay; settings: RCMB 02564, 72 h, read-out: DIZ; method in brief: as §1
Klebsiella pneumoniae [16] = test: Antimicrobial activity against Klebsiella pneumoniae RCMB 010093 assessed as diameter of zone inhibition at 5 mg/ml after 24 hrs by agar well diffusion assay; settings: RCMB 010093, 24 h, read-out: DIZ; method in brief: as §3
Candida albicans [17] = test: Antimicrobial activity against Candida albicans RCMB 05035 after 72 hrs by macro-tube dilution technique; settings: RCMB 05035, 72 h; method in brief: as §4
Proteus vulgaris [18] = test: Antimicrobial activity against Proteus vulgaris RCMB 010085 after overnight incubation by macro-tube dilution technique; method in brief: as §2
Proteus vulgaris [19] = test: Potency index, ratio of Gentamycin IC50 to compound IC50 for Proteus vulgaris RCMB 010085

MIC (Staphylococcus aureus [2]) [µg/mL]	MIC (Bacillus subtilis [3]) [µg/mL]	MIC (Aspergillus clavatus [6]) [µg/mL]	MIC [7] [µg/mL]	MIC (Klebsiella pneumoniae [8]) [µg/mL]	MIC (Aspergillus fumigatus [10]) [µg/mL]	MIC (Shigella flexneri [13]) [µg/mL]	MIC (Candida albicans [17]) [µg/mL]	MIC (Proteus vulgaris [18]) [µg/mL]	SMILES	zone of inhibition at 5000 µg/mL (Aspergillus clavatus [1]) [mm]	zone of inhibition at 5000 µg/mL (Shigella flexneri [4]) [mm]	zone of inhibition at 5000 µg/mL (Proteus vulgaris [5]) [mm]	zone of inhibition at 5000 µg/mL (Bacillus subtilis [9]) [mm]	zone of inhibition at 5000 µg/mL (Staphylococcus aureus [11]) [mm]	zone of inhibition at 5000 µg/mL [12] [mm]	zone of inhibition at 5000 µg/mL (Candida albicans [14]) [mm]	zone of inhibition at 5000 µg/mL (Aspergillus fumigatus [15]) [mm]	zone of inhibition at 5000 µg/mL (Klebsiella pneumoniae [16]) [mm]	Ratio (Proteus vulgaris [19])
3.9 (≈ 10 µM)	1.97 (≈ 5.06 µM)	15.6 (≈ 40.1 µM)	3.9 (≈ 10 µM)	3.9 (≈ 10 µM)	7.81 (≈ 20.1 µM)	7.81 (≈ 20.1 µM)	7.81 (≈ 20.1 µM)	7.81 (≈ 20.1 µM)	C(=N\Nc1ccc2ccccc2n1)/c1cn(-c2ccccc2)nc1-c1ccccc1	18.4	20.1	20.2	23.2	22.2	23.4	19.6	17.5	21.2	
		7.81 (≈ 23.8 µM)			7.81 (≈ 23.8 µM)		1.95 (≈ 5.94 µM)		CCOC(=O)c1c(SC)nn(-c2ccc3ccccc3n2)c1N	19.3	0	0	19.8	15.8	17.8	20.3	18.7	0	
3.9 (≈ 15.6 µM)	0.98 (≈ 3.93 µM)	7.8 (≈ 31.3 µM)	0.98 (≈ 3.93 µM)	31.2 (≈ 125 µM)	15.6 (≈ 62.7 µM)	31.2 (≈ 125 µM)	1.95 (≈ 7.82 µM)	500 (≈ 2010 µM)	Cc1nn(-c2ccc3ccccc3n2)c(N)c1C#N	18.3	15.9	11.6	20.9	19.2	20.6	20.4	16.8	15.7	
1.95 (≈ 6.58 µM)	1.95 (≈ 6.58 µM)	3.9 (≈ 13.2 µM)	15.6 (≈ 52.7 µM)	31.2 (≈ 105 µM)	31.2 (≈ 105 µM)	15.6 (≈ 52.7 µM)	1.95 (≈ 6.58 µM)	125 (≈ 422 µM)	CCOC(=O)c1c(C)nn(-c2ccc3ccccc3n2)c1N	18.6	16.8	13.6	20.2	20.3	17.3	19.8	16.3	15.9	
0.97 (≈ 2.43 µM)	1.95 (≈ 4.88 µM)	15.6 (≈ 39.1 µM)	0.97 (≈ 2.43 µM)	1.95 (≈ 4.88 µM)	7.81 (≈ 19.5 µM)	1.95 (≈ 4.88 µM)	1.95 (≈ 4.88 µM)	0.97 (≈ 2.43 µM)	Clc1ccccc1C1CC(c2ccc(Oc3ccc4ccccc4n3)cc2)=NN1 (centres undefined)	17.5	23.6	23.6	24.2	23.9	25.3	18.5	21.4	22.8	2
1.95 (≈ 4.83 µM)	0.49 (≈ 1.21 µM)	7.81 (≈ 19.4 µM)	0.98 (≈ 2.43 µM)	7.81 (≈ 19.4 µM)	0.98 (≈ 2.43 µM)	7.81 (≈ 19.4 µM)	0.49 (≈ 1.21 µM)	31.2 (≈ 77.4 µM)	Cc1ccc(-c2nn(-c3ccccc3)cc2/C=N/Nc2ccc3ccccc3n2)cc1	18.3	18.3	16.2	22.4	20.3	20.7	22.1	20.5	17.6	
0.97 (≈ 2.29 µM)	0.97 (≈ 2.29 µM)	7.81 (≈ 18.4 µM)	3.9 (≈ 9.2 µM)	3.9 (≈ 9.2 µM)	15.6 (≈ 36.9 µM)	3.9 (≈ 9.2 µM)	3.9 (≈ 9.2 µM)	3.9 (≈ 9.2 µM)	Clc1ccc(-c2nn(-c3ccccc3)cc2/C=N/Nc2ccc3ccccc3n2)cc1	19.8	21.8	21.4	27.6	24.5	25.7	24.9	21.5	22.9	

Second part, the molecule before the results:

SMILES	MIC (Staphylococcus aureus [2]) [µg/mL]	MIC (Bacillus subtilis [3]) [µg/mL]	MIC (Aspergillus clavatus [6]) [µg/mL]	MIC [7] [µg/mL]	MIC (Klebsiella pneumoniae [8]) [µg/mL]	MIC (Aspergillus fumigatus [10]) [µg/mL]	MIC (Shigella flexneri [13]) [µg/mL]	MIC (Candida albicans [17]) [µg/mL]	MIC (Proteus vulgaris [18]) [µg/mL]	zone of inhibition at 5000 µg/mL (Aspergillus clavatus [1]) [mm]	zone of inhibition at 5000 µg/mL (Shigella flexneri [4]) [mm]	zone of inhibition at 5000 µg/mL (Proteus vulgaris [5]) [mm]	zone of inhibition at 5000 µg/mL (Bacillus subtilis [9]) [mm]	zone of inhibition at 5000 µg/mL (Staphylococcus aureus [11]) [mm]	zone of inhibition at 5000 µg/mL [12] [mm]	zone of inhibition at 5000 µg/mL (Candida albicans [14]) [mm]	zone of inhibition at 5000 µg/mL (Aspergillus fumigatus [15]) [mm]	zone of inhibition at 5000 µg/mL (Klebsiella pneumoniae [16]) [mm]	Ratio (Proteus vulgaris [19])
COc1ccc(C(=O)/C=C/c2ccc(Oc3ccc4ccccc4n3)cc2)cc1										11.5	0	0	0	8.7	10.6	0	10.7	7.2	
COc1ccc(C2=NNC(c3ccc(Oc4ccc5ccccc5n4)cc3)C2)cc1 (centres undefined)										12.8	15.4	16.2	19.4	16.2	18.6	11.6	15.6	0	
CSc1nn(-c2ccc3ccccc3n2)c(N)c1C#N										15.9	16.2	12.3	19.8	18.9	16.2	16.8	15.7	15.3	
N#Cc1c(-c2cccc(Cl)c2)nn(-c2ccc3ccccc3n2)c1N										13.2	0	0	13.3	10.3	11.6	15.2	12.3	0	
Clc1ccccc1C1CC(c2ccc(Oc3ccc4ccccc4n3)cc2)=NN1c1ccccc1 (centres undefined)										0	0	12.4	16.4	14.8	0	9.3	12.3	13.3	
COc1ccc(C2CC(c3ccc(Oc4ccc5ccccc5n4)cc3)=NN2)cc1 (centres undefined)										14.2	14.3	14.3	13.7	13.1	14.6	12.1	13.5	16.2	
COc1ccc(C2=NN(c3ccccc3)C(c3ccc(Oc4ccc5ccccc5n4)cc3)C2)cc1 (centres undefined)										14.5	14.4	13.5	0	12.1	13.1	11.6	16.2	15.9	
